Results from different studies.
Protocols differ between the studies behind these lines.

CNC(=O)c1ccccc1Sc1ccc2c(/C=C/c3ccccn3)n[nH]c2c1
logP: 3.1

Cc1cc(Cl)cc(S(C)(=O)=O)c1NC(=O)c1cc(Br)nn1-c1ncccc1Cl
logP (potentiometric): 4.34

N#Cc1[nH]nnc1-c1cccc(-c2cc(F)cc(C(F)(F)F)c2)c1
logP (potentiometric): 5.2

C=CCN1CC[C@]23c4c5ccc(O)c4O[C@H]2[C@@H](OCCOCCOCCOCCOCCOCCOCCOC)CC[C@@]3(O)[C@H]1C5
logP: 1.43

O=C(c1cc(Cc2n[nH]c(=O)c3ccccc23)ccc1F)N1CCN(C(=O)C2CC2)CC1
logP: 1.55

CC(=O)NCN1N=C(C)C(=NNn2c(-c3ccccc3)nc3ccccc3c2=O)C1=O
logP: 2.24

CC(=O)c1ccccc1
logP (water; 1 h): 1.51

CC1=NN(CNc2ccccc2[N+](=O)[O-])C(=O)C1=NNn1c(-c2ccccc2)nc2ccccc2c1=O
logP: 5.08

Clc1cc2c(c3ncccc13)OCN(CCc1ccccc1)C2
logP: 4.54

CCc1nc(N)nc(N)c1-c1ccc(Cl)cc1
logP: 3.14

O=C1NN=C(N=Cc2ccccc2)C1=NNn1c(-c2ccccc2)nc2ccccc2c1=O
logP: 3.39

C=C[C@H]1C[N@@]2CC[C@H]1C[C@@H]2[C@@H](O)c1ccnc2ccc(OC)cc12
logP (water): 2.84

CC1=NN(CNc2ccc(O)cc2)C(=O)C1=NNn1c(-c2ccccc2)nc2ccccc2c1=O
logP: 4.19

Nc1nc2[nH]cc(CCc3ccc(C(=O)N[C@@H](CCC(=O)O)C(=O)O)cc3)c2c(=O)[nH]1
logP (water; 24 h): -0.842

N#Cc1[nH]nnc1-c1cc(Cl)cc(/C=C/c2cccc(C(F)(F)F)c2)c1
logP (potentiometric): 5.4

CC(C)N1CCN(Cc2cnc(-c3cc(-c4cccc5[nH]ccc45)cc4[nH]ncc34)o2)CC1
logP: 4.01
